Results taken from article PMC8105262 (Molecular imaging and biology, 2020).
Read-outs that look alike come from different tables or passages of the source.

What was measured:
[1] = biological target: SV2A; settings: [^3H]UCB-J competitive binding, rat whole brain; cited from earlier work
[2] = biological target: SV2A; settings: rat brain homogenate; cited from earlier work
[3] = biological target: T1, SV2A (Mus musculus, UniProt Q9JIS5); type: binding
How it was run: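 Mouse brain homogenate in 50 mM Tris-HCl with 2 mM MgCl2, pH 7.4, at 0.01 mg protein per well. Unlabelled ligand added from standard solutions of 0.1–50,000 nM, plus radioligand (~0.074 MBq, 2.3 nM). Shaken at 37 °C for 30 min, filters washed twice with buffer, then gamma counted. Binding expressed as pmol/mg protein. Nonspecific binding defined with 0.05 mM unlabelled ligand. Specific binding plotted against log total (hot + cold) ligand concentration.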

[4] = biological target: T1, SV2A; type: binding; remark: listed apart in the source
[5] = biological target: T1, SV2A; experiment: Dynamic small animal PET imaging of mouse brain with [^18F]SynVesT-1; type: in vivo
How it was run: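 Female WT (C57BL/6J) and APP/PS1 mice, 88 ± 4 weeks, n = 3 each, under 1.5–2.5% isoflurane on a heating pad. Radiotracer given as an i.v. lateral tail-vein bolus (10.28 ± 3.74 MBq in 0.1 mL). Baseline emission data acquired 0–90 min p.i. on small-animal PET/CT. OSEM3D/MAP reconstruction with decay, attenuation, scatter, normalization and randoms corrections. Images co-registered to mouse brain atlas space for regional time-activity curves.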

[6] = test system: SV2A binding in the hippocampus; settings: APP/PS1 mice vs WT, [^11C]UCB-J PET; cited from earlier work
[7] = rodent brain, from time-activity curves

T1 sequence (Q9JIS5 whole entry): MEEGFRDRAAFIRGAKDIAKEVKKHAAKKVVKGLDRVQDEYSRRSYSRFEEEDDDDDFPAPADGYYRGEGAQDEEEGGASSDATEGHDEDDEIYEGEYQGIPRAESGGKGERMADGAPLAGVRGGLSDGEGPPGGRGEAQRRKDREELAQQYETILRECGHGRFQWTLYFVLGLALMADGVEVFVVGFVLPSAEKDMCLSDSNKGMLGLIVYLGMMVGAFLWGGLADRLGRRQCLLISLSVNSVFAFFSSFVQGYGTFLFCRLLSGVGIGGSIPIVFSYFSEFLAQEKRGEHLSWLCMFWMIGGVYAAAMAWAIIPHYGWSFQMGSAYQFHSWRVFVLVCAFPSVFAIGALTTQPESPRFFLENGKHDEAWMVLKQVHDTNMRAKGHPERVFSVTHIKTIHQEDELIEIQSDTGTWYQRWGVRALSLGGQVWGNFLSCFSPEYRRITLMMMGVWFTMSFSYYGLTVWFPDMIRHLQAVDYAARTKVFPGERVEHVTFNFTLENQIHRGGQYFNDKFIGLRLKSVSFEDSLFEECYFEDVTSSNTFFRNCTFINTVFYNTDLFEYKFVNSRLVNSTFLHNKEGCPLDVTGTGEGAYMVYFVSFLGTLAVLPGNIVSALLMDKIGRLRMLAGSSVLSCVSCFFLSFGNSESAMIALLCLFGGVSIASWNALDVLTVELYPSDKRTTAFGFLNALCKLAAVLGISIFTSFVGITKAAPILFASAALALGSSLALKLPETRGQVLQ

## Cc1cnccc1CN1C[C@@H](c2cc(F)cc(F)c2)CC1=O [SynVesT-1]
[1]
  Ki: 2.2 nM

## Cc1cnccc1CN1C[C@@H](c2cc(F)c(F)c(F)c2)CC1=O [UCB-J]
[2]
  Kd: 2.6 ± 0.25 nM

## Cc1cnccc1CN1C[C@@H](c2cc(F)cc(F)c2)CC1=O [[^18F]SynVesT-1, (R)-4-(3-Fluoro-5-(fluoro-^18F)phenyl)-1-((3-methylpyridin-4-yl)methyl)pyrrolidin-2-one]
[3]; mouse brain homogenate, 37 °C, 30 min, Kd=Ki=IC50−[radioligand]
  Kd: 19.6 ± 1.38 nM
[4]; WT mouse brain sections, nonspecific binding with 1 mM levetiracetam
  Kd: 9.8 ± 1.7 nM

## Cc1cnccc1CN1C[C@@H](c2cc(F)cc([18F])c2)CC1=O [[^18F]SynVesT-1, (R)-4-(3-Fluoro-5-(fluoro-^18F)phenyl)-1-((3-methylpyridin-4-yl)methyl)pyrrolidin-2-one]
[5]; WT and APP/PS1 mice, i.v. bolus, 0–90 min scan
  Time of peak of brain time-activity curves: ≤ 20 min p.i.
[5]; [7]
  BBB penetration: efficient BBB penetration
  Binding kinetics in brain: reversible binding kinetics
[3]; mouse brain homogenate
  Bmax: 4.54 pmol/mg protein
[3]; rodent brain tissue
  Bmax (range over homologous competitive and autoradiographic saturation assays): 4.5–18 pmol/mg protein
[4]; WT mouse brain sections
  Bmax: 1.8 ± 0.1 pmol/mg of brain tissue
[4]; WT mouse brain sections, assuming 10% of brain tissue is protein
  Bmax: 18 ± 1 pmol/mg protein
[4]; mouse brain sections
  Radioligand concentration at which total binding appeared to saturate: above 25 nM

## CN1CCN(CCOc2cc(OC3CCOCC3)c3c(Nc4c(Cl)ccc5c4OCO5)ncnc3c2)CC1 [saracatinib]
[6]
  Effect of treatment on decreased hippocampal SV2A binding: restored to the same level as the WT mice
